Values after ≈ are worked out from the molar mass of the structure shown.
What was measured:
Assay type in all cases: functional
[1] = test system: Candida albicans; assay: Antifungal activity against Candida albicans after 24 hrs by serial dilution method
Method in brief: (§1)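 NCCLS broth microdilution in 96-well plates, with ATCC or clinical isolate strains. Medium was RPMI 1640 buffered with 0.165 M MOPS, and compounds were dissolved in DMSO and serially diluted in medium. Yeasts were incubated at 35 °C and growth was read at 24 h. MIC80 was taken as the lowest concentration giving ≥80% growth inhibition versus the drug-free control.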

[2] = test system: Candida tropicalis; assay: Antifungal activity against Candida tropicalis after 24 hrs by serial dilution method; method in brief: as §1
[3] = test system: Candida parapsilosis; assay: Antifungal activity against Candida parapsilosis after 24 hrs by serial dilution method; details: Lodderomyces parapsilosis; method in brief: as §1
[4] = test system: Cryptococcus neoformans; assay: Antifungal activity against Cryptococcus neoformans after 72 hrs by serial dilution method
Method in brief: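 Cryptococcus yeast, ATCC or clinical isolate, tested by NCCLS serial dilution in 96-well plates with RPMI 1640 plus 0.165 M MOPS. Compounds were dissolved in DMSO and serially diluted in medium. Incubation was at 35 °C with MIC80 read at 72 h, defined as the lowest concentration giving ≥80% growth inhibition relative to control.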

[5] = test system: Pichia kudriavzevii; assay: Antifungal activity against Candida krusei after 24 hrs by serial dilution method; method in brief: as §1
[6] = test system: Trichophyton rubrum; assay: Antifungal activity against Trichophyton rubrum by serial dilution method
Method in brief: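 Dermatophyte, ATCC or clinical isolate, tested by NCCLS serial-dilution microtest in RPMI 1640 buffered with 0.165 M MOPS. Compounds were dissolved in DMSO and diluted serially in medium, and incubation was at 28 °C. The endpoint was MIC80, the lowest concentration reducing turbidity to ≥80% inhibition of control growth.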

SMILES | MIC80 [1] | MIC80 [2] | MIC80 [3] | MIC80 [4] | MIC80 [5] | MIC80 [6]
CN(CCCOc1ccc(Br)cc1)CC(O)(Cn1cncn1)c1ccc(F)cc1F (centres undefined) | 0.5 µg/mL (≈ 1.04 µM) | 2 µg/mL (≈ 4.16 µM) | 1 µg/mL (≈ 2.08 µM) | 1 µg/mL (≈ 2.08 µM) | 2 µg/mL (≈ 4.16 µM) | 2 µg/mL (≈ 4.16 µM)
CN(CCCOc1ccccc1)CC(O)(Cn1cncn1)c1ccc(F)cc1F (centres undefined) | 0.0125 µg/mL (≈ 0.0311 µM) | < 0.125 µg/mL | 0.125 µg/mL (≈ 0.311 µM) | 1 µg/mL (≈ 2.48 µM) | 0.5 µg/mL (≈ 1.24 µM) | 1 µg/mL (≈ 2.48 µM)
CCOC(=O)CN(CCCOc1ccccc1)CC(O)(Cn1cncn1)c1ccc(F)cc1F (racemic) | 2 µg/mL (≈ 4.21 µM) | 8 µg/mL (≈ 16.9 µM) | > 64 µg/mL | 8 µg/mL (≈ 16.9 µM) | 4 µg/mL (≈ 8.43 µM) | 8 µg/mL (≈ 16.9 µM)
COC(=O)CN(CCCOc1ccccc1)CC(O)(Cn1cncn1)c1ccc(F)cc1F (racemic) | 2 µg/mL (≈ 4.34 µM) | 8 µg/mL (≈ 17.4 µM) | > 64 µg/mL | 16 µg/mL (≈ 34.7 µM) | 4 µg/mL (≈ 8.69 µM) | 2 µg/mL (≈ 4.34 µM)
OC(CN(CCCOc1ccccc1)Cc1ccc(F)cc1)(Cn1cncn1)c1ccc(F)cc1F (racemic) | 4 µg/mL (≈ 8.06 µM) | 8 µg/mL (≈ 16.1 µM) | 16 µg/mL (≈ 32.2 µM) | 8 µg/mL (≈ 16.1 µM) | 8 µg/mL (≈ 16.1 µM) | 32 µg/mL (≈ 64.4 µM)
Cc1ccc(CN(CCCOc2ccccc2)CC(O)(Cn2cncn2)c2ccc(F)cc2F)cc1 (racemic) | 8 µg/mL (≈ 16.2 µM) | 8 µg/mL (≈ 16.2 µM) | 8 µg/mL (≈ 16.2 µM) | 4 µg/mL (≈ 8.12 µM) | 4 µg/mL (≈ 8.12 µM) | 16 µg/mL (≈ 32.5 µM)
OC(CN(CCCOc1ccccc1)Cc1ccccc1)(Cn1cncn1)c1ccc(F)cc1F (racemic) | 2 µg/mL (≈ 4.18 µM) | 8 µg/mL (≈ 16.7 µM) | 64 µg/mL (≈ 134 µM) | 16 µg/mL (≈ 33.4 µM) | 8 µg/mL (≈ 16.7 µM) | 16 µg/mL (≈ 33.4 µM)
CCCCN(CCCOc1ccccc1)CC(O)(Cn1cncn1)c1ccc(F)cc1F (racemic) | 2 µg/mL (≈ 4.5 µM) | 8 µg/mL (≈ 18 µM) | 16 µg/mL (≈ 36 µM) | 4 µg/mL (≈ 9 µM) | 1 µg/mL (≈ 2.25 µM) | 8 µg/mL (≈ 18 µM)
CCCN(CCCOc1ccccc1)CC(O)(Cn1cncn1)c1ccc(F)cc1F (racemic) | 1 µg/mL (≈ 2.32 µM) | 16 µg/mL (≈ 37.2 µM) | 32 µg/mL (≈ 74.3 µM) | 1 µg/mL (≈ 2.32 µM) | 1 µg/mL (≈ 2.32 µM) | 4 µg/mL (≈ 9.29 µM)
CCN(CCCOc1ccccc1)CC(O)(Cn1cncn1)c1ccc(F)cc1F (racemic) | 0.0313 µg/mL (≈ 0.0752 µM) | 0.5 µg/mL (≈ 1.2 µM) | 2 µg/mL (≈ 4.8 µM) | 1 µg/mL (≈ 2.4 µM) | 1 µg/mL (≈ 2.4 µM) | 1 µg/mL (≈ 2.4 µM)
OC(CNCCCOc1ccccc1)(Cn1cncn1)c1ccc(F)cc1F (racemic) | 0.0625 µg/mL (≈ 0.161 µM) | < 0.125 µg/mL | 0.5 µg/mL (≈ 1.29 µM) | 1 µg/mL (≈ 2.57 µM) | < 0.125 µg/mL | 2 µg/mL (≈ 5.15 µM)
CC(C)CN(CCCOc1ccc(Br)cc1)CC(O)(Cn1cncn1)c1ccc(F)cc1F (racemic) | 4 µg/mL (≈ 7.64 µM) | 8 µg/mL (≈ 15.3 µM) | 8 µg/mL (≈ 15.3 µM) | 16 µg/mL (≈ 30.6 µM) | 4 µg/mL (≈ 7.64 µM) | 8 µg/mL (≈ 15.3 µM)
C#CCN(CCCOc1ccc(Br)cc1)CC(O)(Cn1cncn1)c1ccc(F)cc1F (racemic) | 0.5 µg/mL (≈ 0.989 µM) | 8 µg/mL (≈ 15.8 µM) | 32 µg/mL (≈ 63.3 µM) | 8 µg/mL (≈ 15.8 µM) | 8 µg/mL (≈ 15.8 µM) | 8 µg/mL (≈ 15.8 µM)
C=CCN(CCCOc1ccc(Br)cc1)CC(O)(Cn1cncn1)c1ccc(F)cc1F (racemic) | 2 µg/mL (≈ 3.94 µM) | 1 µg/mL (≈ 1.97 µM) | 16 µg/mL (≈ 31.5 µM) | 4 µg/mL (≈ 7.88 µM) | 2 µg/mL (≈ 3.94 µM) | 8 µg/mL (≈ 15.8 µM)
CC(C)(C)OC(=O)CN(CCCOc1ccc(Br)cc1)CC(O)(Cn1cncn1)c1ccc(F)cc1F (racemic) | 4 µg/mL (≈ 6.88 µM) | 16 µg/mL (≈ 27.5 µM) | 64 µg/mL (≈ 110 µM) | 64 µg/mL (≈ 110 µM) | 4 µg/mL (≈ 6.88 µM) | 64 µg/mL (≈ 110 µM)
CCOC(=O)CN(CCCOc1ccc(Br)cc1)CC(O)(Cn1cncn1)c1ccc(F)cc1F (racemic) | 4 µg/mL (≈ 7.23 µM) | 16 µg/mL (≈ 28.9 µM) | 16 µg/mL (≈ 28.9 µM) | 32 µg/mL (≈ 57.8 µM) | 32 µg/mL (≈ 57.8 µM) | 16 µg/mL (≈ 28.9 µM)
COC(=O)CN(CCCOc1ccc(Br)cc1)CC(O)(Cn1cncn1)c1ccc(F)cc1F (racemic) | 2 µg/mL (≈ 3.71 µM) | 4 µg/mL (≈ 7.42 µM) | 64 µg/mL (≈ 119 µM) | 8 µg/mL (≈ 14.8 µM) | 4 µg/mL (≈ 7.42 µM) | 8 µg/mL (≈ 14.8 µM)
OC(CN(CCCOc1ccc(Br)cc1)Cc1ccc(F)cc1)(Cn1cncn1)c1ccc(F)cc1F (racemic) | 4 µg/mL (≈ 6.95 µM) | 8 µg/mL (≈ 13.9 µM) | 2 µg/mL (≈ 3.48 µM) | 32 µg/mL (≈ 55.6 µM) | 8 µg/mL (≈ 13.9 µM) | 16 µg/mL (≈ 27.8 µM)
Cc1ccc(CN(CCCOc2ccc(Br)cc2)CC(O)(Cn2cncn2)c2ccc(F)cc2F)cc1 (racemic) | 4 µg/mL (≈ 7 µM) | 8 µg/mL (≈ 14 µM) | 0.5 µg/mL (≈ 0.875 µM) | 64 µg/mL (≈ 112 µM) | 8 µg/mL (≈ 14 µM) | 64 µg/mL (≈ 112 µM)
OC(CN(CCCOc1ccc(Br)cc1)Cc1ccccc1)(Cn1cncn1)c1ccc(F)cc1F (racemic) | 2 µg/mL (≈ 3.59 µM) | 8 µg/mL (≈ 14.4 µM) | 32 µg/mL (≈ 57.4 µM) | 16 µg/mL (≈ 28.7 µM) | 4 µg/mL (≈ 7.18 µM) | 4 µg/mL (≈ 7.18 µM)
CCCCN(CCCOc1ccc(Br)cc1)CC(O)(Cn1cncn1)c1ccc(F)cc1F (racemic) | 2 µg/mL (≈ 3.82 µM) | 4 µg/mL (≈ 7.64 µM) | 4 µg/mL (≈ 7.64 µM) | 4 µg/mL (≈ 7.64 µM) | 4 µg/mL (≈ 7.64 µM) | 16 µg/mL (≈ 30.6 µM)
CCCN(CCCOc1ccc(Br)cc1)CC(O)(Cn1cncn1)c1ccc(F)cc1F (racemic) | 2 µg/mL (≈ 3.93 µM) | 2 µg/mL (≈ 3.93 µM) | > 64 µg/mL | 4 µg/mL (≈ 7.85 µM) | 4 µg/mL (≈ 7.85 µM) | 8 µg/mL (≈ 15.7 µM)
CCN(CCCOc1ccc(Br)cc1)CC(O)(Cn1cncn1)c1ccc(F)cc1F (racemic) | 0.5 µg/mL (≈ 1.01 µM) | 1 µg/mL (≈ 2.02 µM) | 2 µg/mL (≈ 4.04 µM) | 1 µg/mL (≈ 2.02 µM) | 4 µg/mL (≈ 8.07 µM) | 2 µg/mL (≈ 4.04 µM)
OC(CNCCCOc1ccc(Br)cc1)(Cn1cncn1)c1ccc(F)cc1F (racemic) | 0.0313 µg/mL (≈ 0.067 µM) | < 0.125 µg/mL | 0.5 µg/mL (≈ 1.07 µM) | 1 µg/mL (≈ 2.14 µM) | < 0.125 µg/mL | 0.5 µg/mL (≈ 1.07 µM)
CC(C)(C)OC(=O)CN(CCCOc1ccccc1)CC(O)(Cn1cncn1)c1ccc(F)cc1F (racemic) | 4 µg/mL (≈ 7.96 µM) | 8 µg/mL (≈ 15.9 µM) | > 64 µg/mL | > 64 µg/mL | 8 µg/mL (≈ 15.9 µM) | 64 µg/mL (≈ 127 µM)
C=CCN(CCCOc1ccccc1)CC(O)(Cn1cncn1)c1ccc(F)cc1F (racemic) | 0.25 µg/mL (≈ 0.583 µM) | 1 µg/mL (≈ 2.33 µM) | 64 µg/mL (≈ 149 µM) | 2 µg/mL (≈ 4.67 µM) | 1 µg/mL (≈ 2.33 µM) | 1 µg/mL (≈ 2.33 µM)
C#CCN(CCCOc1ccccc1)CC(O)(Cn1cncn1)c1ccc(F)cc1F (racemic) | 0.25 µg/mL (≈ 0.586 µM) | 4 µg/mL (≈ 9.38 µM) | 8 µg/mL (≈ 18.8 µM) | 4 µg/mL (≈ 9.38 µM) | 1 µg/mL (≈ 2.34 µM) | 4 µg/mL (≈ 9.38 µM)
OC(Cn1cncn1)(Cn1cncn1)c1ccc(F)cc1F [FLUCONAZOLE] | 0.5 µg/mL (≈ 1.63 µM) | 1 µg/mL (≈ 3.27 µM) | 1 µg/mL (≈ 3.27 µM) | 2 µg/mL (≈ 6.53 µM) | 4 µg/mL (≈ 13.1 µM) | 1 µg/mL (≈ 3.27 µM)
CCC(C)n1ncn(-c2ccc(N3CCN(c4ccc(OCC5COC(Cn6cncn6)(c6ccc(Cl)cc6Cl)O5)cc4)CC3)cc2)c1=O (centres undefined) [ITRACONAZOLE] | 0.125 µg/mL (≈ 0.177 µM) | < 0.125 µg/mL | 4 µg/mL (≈ 5.67 µM) | 0.5 µg/mL (≈ 0.709 µM) | 1 µg/mL (≈ 1.42 µM) | 0.125 µg/mL (≈ 0.177 µM)

From ChEMBL document CHEMBL2034974, “Design, synthesis and structure-activity relationships of new triazole derivatives containing N-substituted phenoxypropylamino side chains” (2012)
